# Reference: ChEMBL document CHEMBL3352012, “Synthesis and evaluation of novel podophyllotoxin derivatives as potential antitumor agents” (Eur J Med Chem, 2014)
# Activity calls are given as the source filed them. No cut-off for these calls is given here.
# What was measured:
# HeLa = assay: Cytotoxicity against human HeLa cells after 48 hrs by MTT assay; format: functional, cell-based
# How it was run: (§1)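 Cells kept in RPMI-1640 with 10% FBS, 2 mmol/L glutamine, penicillin and streptomycin at 37 °C, 5% CO2. Seeded at 5 × 10³ cells/well and left 24 h to attach, then exposed to compounds or etoposide reference for 48 h. MTT (5 mg/mL) added for 4 h at 37 °C, supernatant removed, formazan dissolved in DMSO, absorbance read at 490 nm.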
# K562 [1] = assay: Cytotoxicity against human K562 cells after 48 hrs by MTT assay; format: functional, cell-based; how it was run: as §1
# [2] = (§2) Cytotoxicity against human K562/A02 cells after 48 hrs by MTT assay; format: functional, cell-based; settings: K562/A02, 48 h; how it was run: as §1
# K562/A02 [3] = assay: as §2; format: functional, cell-based; how it was run: as §1
# K562 [4] = assay: Resistance index, ratio of IC50 for human K562/A02 cells to IC50 for human K562 cells; format: functional
# K562/A02 [5] = assay: Induction of apoptosis in human K562/A02 cells assessed as induction of large cytoplasmic vacuoles at 6 uM after 48 hrs by Hoechst-33342 staining based fluorescence microscopy; format: functional, cell-based
# How it was run: (§3)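 K562/A02 cells treated 48 h at 3, 6 or 12 concentration levels alongside untreated control and 6 etoposide; nuclei stained with Hoechst 33342 and viewed by fluorescence microscopy at 400× for chromatin condensation, nuclear fragmentation and other apoptotic morphology.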
# K562/A02 [6] = assay: Induction of apoptosis in human K562/A02 cells assessed as induction of abnormal mitotic figures at 6 uM after 48 hrs by Hoechst-33342 staining based fluorescence microscopy; format: functional, cell-based; how it was run: as §3
# K562/A02 [7] = assay: Induction of apoptosis in human K562/A02 cells assessed as induction of multinucleation at 6 uM after 48 hrs by Hoechst-33342 staining based fluorescence microscopy; format: functional, cell-based; how it was run: as §3
# K562/A02 [8] = assay: Induction of apoptosis in human K562/A02 cells assessed as induction of large cells formation at 6 uM after 48 hrs by Hoechst-33342 staining based fluorescence microscopy; format: functional, cell-based; how it was run: as §3
# K562/A02 [9] = assay: Induction of apoptosis in human K562/A02 cells assessed as induction of membrane blebbing at 12 uM after 48 hrs by Hoechst-33342 staining based fluorescence microscopy; format: functional, cell-based; how it was run: as §3
# K562/A02 [10] = assay: Induction of apoptosis in human K562/A02 cells assessed as induction of cell shrinkage and detachment at 12 uM after 48 hrs by Hoechst-33342 staining based fluorescence microscopy; format: functional; how it was run: as §3
# K562/A02 [11] = assay: Induction of apoptosis in human K562/A02 cells assessed as induction of chromatin condensation at 12 uM after 48 hrs by Hoechst-33342 staining based fluorescence microscopy; format: functional, cell-based; how it was run: as §3
# K562/A02 [12] = assay: Induction of apoptosis in human K562/A02 cells assessed as induction of nuclear fragmentation at 12 uM after 48 hrs by Hoechst-33342 staining based fluorescence microscopy; format: functional, cell-based; how it was run: as §3
# K562/A02 [13] = assay: Induction of apoptosis in human K562/A02 cells assessed as viable cells level at 6 uM after 48 hrs by Annexin V-FITC and propidium iodide double staining based flow cytometry (reference value: 90.7%); format: functional
# K562/A02 [14] = assay: Induction of apoptosis in human K562/A02 cells assessed as early apoptotic cells level at 6 uM after 48 hrs by Annexin V-FITC and propidium iodide double staining based flow cytometry (reference value: 6.23%); format: functional
# K562/A02 [15] = assay: Induction of apoptosis in human K562/A02 cells assessed as late apoptotic cells level at 6 uM after 48 hrs by Annexin V-FITC and propidium iodide double staining based flow cytometry (reference value: 1.58%); format: functional
# K562/A02 [16] = assay: Induction of apoptosis in human K562/A02 cells assessed as necrotic cells level at 6 uM after 48 hrs by Annexin V-FITC and propidium iodide double staining based flow cytometry (reference value: 1.53%); format: functional
# K562/A02 [17] = assay: Induction of apoptosis in human K562/A02 cells assessed as viable cells level at 3 uM after 48 hrs by Annexin V-FITC and propidium iodide double staining based flow cytometry (reference value: 90.7%); format: functional
# K562/A02 [18] = assay: Induction of apoptosis in human K562/A02 cells assessed as early apoptotic cells level at 3 uM after 48 hrs by Annexin V-FITC and propidium iodide double staining based flow cytometry (reference value: 6.23%); format: functional
# K562/A02 [19] = assay: Induction of apoptosis in human K562/A02 cells assessed as late apoptotic cells level at 3 uM after 48 hrs by Annexin V-FITC and propidium iodide double staining based flow cytometry (reference value: 1.58%); format: functional
# K562/A02 [20] = assay: Induction of apoptosis in human K562/A02 cells assessed as necrotic cells level at 3 uM after 48 hrs by Annexin V-FITC and propidium iodide double staining based flow cytometry (reference value: 1.53%); format: functional
# K562/A02 [21] = assay: Induction of apoptosis in human K562/A02 cells assessed as viable cells level at 12 uM after 48 hrs by Annexin V-FITC and propidium iodide double staining based flow cytometry (reference value: 90.7%); format: functional
# K562/A02 [22] = assay: Induction of apoptosis in human K562/A02 cells assessed as early apoptotic cells level at 12 uM after 48 hrs by Annexin V-FITC and propidium iodide double staining based flow cytometry (reference value: 6.23%); format: functional
# K562/A02 [23] = assay: Induction of apoptosis in human K562/A02 cells assessed as late apoptotic cells level at 12 uM after 48 hrs by Annexin V-FITC and propidium iodide double staining based flow cytometry (reference value: 1.58%); format: functional
# K562/A02 [24] = assay: Induction of apoptosis in human K562/A02 cells assessed as necrotic cells level at 12 uM after 48 hrs by Annexin V-FITC and propidium iodide double staining based flow cytometry (reference value: 1.53%); format: functional
# [25] = Reduction in MDR1 mRNA expression in human K562/A02 cells incubated for 48 hrs by RT-PCR method; format: functional, cell-based
# How it was run: (§4)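 K562 and K562/A02 cells seeded 1 × 10⁵/well in 10% FCS/RPMI-1640; compound added 24 h later, then cultured another 48 h. Total RNA extracted with Trizol, checked at 260/280 nm, reverse transcribed; MDR-1 (157 bp) and β-actin (540 bp) amplified, products run on agarose gel, stained, MDR-1 normalised to β-actin against untreated control.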
# [26] = Reduction in MDR1 mRNA expression in human K562/A02 cells assessed as MDR1 mRNA levels at 12 uM incubated for 48 hrs by RT-PCR method (reference value: 100%); format: functional, cell-based; design: scale not given: the % may be the effect or the level left; how it was run: as §4
# [27] = Reduction in MDR1 mRNA expression in human K562/A02 cells at 6 uM incubated for 48 hrs by RT-PCR method; format: functional, cell-based; how it was run: as §4
# [28] = Reduction in MDR1 mRNA expression in human K562/A02 cells at 6 uM incubated for 48 hrs by RT-PCR method relative to untreated control; format: functional, cell-based; how it was run: as §4
# K562/A02 [29] = assay: Induction of apoptosis in human K562/A02 cells at 12 uM after 48 hrs by Annexin V-FITC and propidium iodide double staining based flow cytometry (reference value: 7.9 +/- 1.34%); format: functional
smiles,measurement,setting,value
COc1cc([C@@H]2c3cc4c(cc3[C@@H](NCc3ccc([N+](=O)[O-])o3)[C@H]3COC(=O)[C@H]23)OCO4)cc(OC)c1OC,IC50,HeLa,7.55 µM
same,growth inhibition (GI),K562 [1],Dose-dependent effect
same,IC50,"K562 [1]; K562, 48 h",5.99 µM
same,IC50,[2],5.42 µM
same,growth inhibition (GI),K562/A02 [3],Dose-dependent effect
same,Ratio IC50,K562 [4],0.905
same,Activity,K562/A02 [5],Active
same,Activity,K562/A02 [6],Active
same,Activity,K562/A02 [7],Active
same,Activity,K562/A02 [8],Active
same,Activity,K562/A02 [9],Active
same,Activity,K562/A02 [10],Active
same,Activity,K562/A02 [11],Active
same,Activity,K562/A02 [12],Active
same,Activity,K562/A02 [13],46.4%
same,Activity,K562/A02 [14],28.2%
same,Activity,K562/A02 [15],11.9%
same,Activity,K562/A02 [16],13.5%
same,Activity,K562/A02 [17],77.3%
same,Activity,K562/A02 [18],14.8%
same,Activity,K562/A02 [19],4.02%
same,Activity,K562/A02 [20],3.9%
same,Activity,K562/A02 [21],34.5%
same,Activity,K562/A02 [22],56.3%
same,Activity,K562/A02 [23],8.05%
same,Activity,K562/A02 [24],1.09%
same,inhibition,[25],Dose-dependent effect
same,Activity,[26],31.2%
same,MDR1 mRNA reduction (qualitative),[27],Active
same,inhibition,[28],70%
same,Activity,K562/A02 [29],65.35%
